Results: paper PMC4410974 (Clinical cancer research : an official journal of the …, 2012)

Assay: Sirolimus whole blood pharmacokinetics
Assay type: in vivo, human
Conditions: for AUC(0-inf) / Cmax / half-life / AUC / Tmax: human, whole blood, oral; for AUC: AUC [SD]; for Tmax: Tmax [SD]
Method in brief: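 Advanced-cancer patients received oral sirolimus once weekly as 1 mg tablets. Week 1 was sirolimus alone. From week 2, ketoconazole was added: 200 mg bid on day 1, then 200 mg daily for 3 days. Whole blood was sampled predose and at 0.25, 0.5, 1, 2, 4, 8, 24 and 48 h in weeks 1–2, and predose in week 3. Analysis was noncompartmental. Cohort doses were re-estimated toward the target AUC assuming dose–AUC linearity.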

[1] = 30 mg, sirolimus alone study, 4 hours apart (total 60 mg), N=5, mean
[2] = 30 mg, sirolimus alone study, 24 hours apart (total 60 mg), N=3, mean
[3] = 45 mg, sirolimus alone study, 24 hours apart (total 90 mg), N=2, mean

- AUC(0-inf) (1 mg, sirolimus 1 mg, with ketoconazole, n=6): 935 ng·h/mL
- AUC(0-inf) (1 mg, sirolimus 1 mg, without ketoconazole, n=6): 186 ng·h/mL
- Cmax (1 mg, Cmax, sirolimus 1 mg, with ketoconazole, n=6): 25.4 ng/mL
- Cmax (1 mg, Cmax, sirolimus 1 mg, without ketoconazole, n=6): 5.4 ng/mL
- half-life (1 mg, T1/2, sirolimus 1 mg, without ketoconazole, n=6): 4920 min
- AUC(0-inf) (2 mg, sirolimus 2 mg, with ketoconazole, n=6): 1350 ng·h/mL
- AUC(0-inf) (2 mg, sirolimus 2 mg, without ketoconazole, n=6): 271 ng·h/mL
- AUC(0-inf) (3 mg, sirolimus 3 mg, with ketoconazole, n=6): 2450 ng·h/mL
- AUC(0-inf) (3 mg, sirolimus 3 mg, without ketoconazole, n=6): 400 ng·h/mL
- Cmax (3 mg, Cmax, sirolimus 3 mg, with ketoconazole, n=6): 49.2 ng/mL
- half-life (3 mg, T1/2, sirolimus 3 mg, with ketoconazole, n=6): 5040 min
- half-life (3 mg, T1/2, sirolimus 3 mg, without ketoconazole, n=6): 2100 min
- AUC(0-inf) (4 mg, sirolimus 4 mg, with ketoconazole, n=6): 2900 ng·h/mL
- AUC(0-inf) (4 mg, sirolimus 4 mg, without ketoconazole, n=6): 456 ng·h/mL
- Cmax (4 mg, Cmax, sirolimus 4 mg, with ketoconazole, n=6): 66.8 ng/mL
- Cmax (4 mg, Cmax, sirolimus 4 mg, without ketoconazole, n=6): 21.3 ng/mL
- half-life (4 mg, T1/2, sirolimus 4 mg, without ketoconazole, n=6): 2160 min
- AUC(0-inf) (5 mg, sirolimus 5 mg, with ketoconazole, n=6): 3140 ng·h/mL
- AUC(0-inf) (5 mg, sirolimus 5 mg, without ketoconazole, n=6): 676 ng·h/mL
- Cmax (5 mg, Cmax, sirolimus 5 mg, with ketoconazole, n=6): 71.2 ng/mL
- Cmax (5 mg, Cmax, sirolimus 5 mg, without ketoconazole, n=6): 25.8 ng/mL
- half-life (5 mg, T1/2, sirolimus 5 mg, with ketoconazole, n=6): 3420 min
- half-life (5 mg, T1/2, sirolimus 5 mg, without ketoconazole, n=6): 2100 min
- AUC(0-inf) (6 mg, sirolimus 6 mg, with ketoconazole, n=3): 2620 ng·h/mL
- AUC(0-inf) (6 mg, sirolimus 6 mg, without ketoconazole, n=3): 510 ng·h/mL
- Cmax (6 mg, Cmax, sirolimus 6 mg, with ketoconazole, n=3): 74.6 ng/mL
- Cmax (6 mg, Cmax, sirolimus 6 mg, without ketoconazole, n=3): 15 ng/mL
- half-life (6 mg, T1/2, sirolimus 6 mg, without ketoconazole, n=3): 4680 min
- AUC(0-inf) (8 mg, sirolimus 8 mg, with ketoconazole, n=1): 1620 ng·h/mL
- AUC(0-inf) (8 mg, sirolimus 8 mg, without ketoconazole, n=1): 420 ng·h/mL
- Cmax (8 mg, Cmax, sirolimus 8 mg, with ketoconazole, n=1): 85.2 ng/mL
- Cmax (8 mg, Cmax, sirolimus 8 mg, without ketoconazole, n=1): 25.2 ng/mL
- half-life (8 mg, T1/2, sirolimus 8 mg, with ketoconazole, n=1): 2040 min
- half-life (8 mg, T1/2, sirolimus 8 mg, without ketoconazole, n=1): 1080 min
- AUC(0-inf) (16 mg, sirolimus 16 mg, with ketoconazole, n=2): 5010 ng·h/mL
- Cmax (16 mg, Cmax, sirolimus 16 mg, with ketoconazole, n=2): 123 ng/mL
- half-life (16 mg, T1/2, sirolimus 16 mg, with ketoconazole, n=2): 1920 min
- AUC [1]: 2050 ng·h/mL
- AUC [2]: 3680 ng·h/mL
- Cmax (30 mg, Cmax [SD], sirolimus alone study, 4 hours apart (total 60 mg), N=5, mean): 32.9 ng/mL
- Cmax (30 mg, Cmax [SD], sirolimus alone study, 24 hours apart (total 60 mg), N=3, mean): 83.9 ng/mL
- Tmax [1]: 2.2 h
- Tmax [2]: 2.3 h
- AUC [3]: 3360 ng·h/mL
- Cmax (45 mg, Cmax [SD], sirolimus alone study, 24 hours apart (total 90 mg), N=2, mean): 42.8 ng/mL
- Tmax [3]: 2.1 h
- CL/F (sirolimus 1 mg, with ketoconazole, n=6): 1.2 L/h
- CL/F (sirolimus 1 mg, without ketoconazole, n=6): 10.3 L/h
- CL/F (sirolimus 2 mg, with ketoconazole, n=6): 1.8 L/h
- CL/F (sirolimus 2 mg, without ketoconazole, n=6): 9.5 L/h
- CL/F (sirolimus 3 mg, with ketoconazole, n=6): 1.6 L/h
- CL/F (sirolimus 3 mg, without ketoconazole, n=6): 8.0 L/h
- CL/F (sirolimus 4 mg, with ketoconazole, n=6): 2.1 L/h
- CL/F (sirolimus 4 mg, without ketoconazole, n=6): 10.0 L/h
- CL/F (sirolimus 5 mg, with ketoconazole, n=6): 2.8 L/h
- CL/F (sirolimus 5 mg, without ketoconazole, n=6): 9.0 L/h
- CL/F (sirolimus 6 mg, with ketoconazole, n=3): 2.6 L/h
- CL/F (sirolimus 6 mg, without ketoconazole, n=3): 15.6 L/h
- CL/F (sirolimus 8 mg, with ketoconazole, n=1): 4.9 L/h
- CL/F (sirolimus 8 mg, without ketoconazole, n=1): 19.1 L/h
- CL/F (sirolimus 15 mg, with grapefruit juice, n=5): 5.9 L/h
- CL/F (sirolimus 15 mg, without grapefruit juice, n=5): 20.5 L/h
- CL/F (sirolimus 16 mg, with ketoconazole, n=2): 3.2 L/h
- CL/F (sirolimus 16 mg, without ketoconazole, n=2): 11.2 L/h
- CL/F (sirolimus 20 mg, with grapefruit juice, n=5): 11.5 L/h
- CL/F (sirolimus 20 mg, without grapefruit juice, n=5): 36.9 L/h
- CL/F (sirolimus 25 mg, with grapefruit juice, n=4): 9.2 L/h
- CL/F (sirolimus 25 mg, without grapefruit juice, n=4): 32.6 L/h
- CL/F (sirolimus 30 mg, with grapefruit juice, n=5): 12.6 L/h
- CL/F (sirolimus 30 mg, without grapefruit juice, n=5): 18.7 L/h
- CL/F (sirolimus 35 mg, with grapefruit juice, n=8): 12.8 L/h
- CL/F (sirolimus 35 mg, without grapefruit juice, n=8): 29.4 L/h
- CL/F [SD] (sirolimus alone study, 30 mg, 4 hours apart (total 60 mg), N=5, mean): 19.786 [15.2] l/h
- CL/F [SD] (sirolimus alone study, 30 mg, 24 hours apart (total 60 mg), N=3, mean): 17.087 [2.90] l/h
- CL/F [SD] (sirolimus alone study, 45 mg, 24 hours apart (total 90 mg), N=2, mean): 26.842 [1.1] l/h
- CL/F [SD] (sirolimus alone study, dose cohort 10 mg, N=6, mean): 16.922 [6.08] l/h
- CL/F [SD] (sirolimus alone study, dose cohort 20 mg, N=7, mean): 18.736 [11.0] l/h
- CL/F [SD] (sirolimus alone study, dose cohort 30 mg, N=6, mean): 16.148 [10.4] l/h
- CL/F [SD] (sirolimus alone study, dose cohort 60 mg, N=8, mean): 19.588 [13.6] l/h
- Sirolimus dose at which target AUC of 3810 ng-hr/ml was achieved/observed (sirolimus plus grapefruit juice study): 25 mg
- Sirolimus dose at which target AUC of 3810 ng-hr/ml was achieved (sirolimus plus ketoconazole study): 16 mg
SMILES: CO[C@H]1C[C@@H]2CC[C@@H](C)[C@@](O)(O2)C(=O)C(=O)N2CCCC[C@H]2C(=O)O[C@H]([C@H](C)C[C@@H]2CC[C@@H](O)[C@H](OC)C2)CC(=O)[C@H](C)/C=C(\C)[C@@H](O)[C@@H](OC)C(=O)[C@H](C)C[C@H](C)/C=C/C=C/C=C/1C [Sirolimus]
